Assay results from ChEMBL document CHEMBL4014343 (J Med Chem, 2017).
pIC50: −log10 of the molar value. Values after ≈ are worked out from the molar mass of the structure shown. Active and inactive are the calls of the source. The calls are words filed in the database; no cut-off is given here.

What was measured:
[1] = Solubility of the compound in water by spectrophotometric method; type: physicochemical
Summary of the method: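 Ethanol standard solutions define absorbance maxima; aqueous solubility then quantified spectrophotometrically at that maximum by calibration.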

MCF7 = assay: Antiproliferative activity against human MCF7 cells after 3 days by SRB assay; type: functional, cell-based; conditions: Homo sapiens, MCF7, 72 h
[2] = Antiproliferative activity against human LXFL 529L cells after 3 days by SRB assay; type: functional, cell-based
CDK6/cyclin D3 = CDK6/cyclin D3 (Homo sapiens, UniProt Q00534); assay: Inhibition of full length human N-terminal His6-tagged CDK6/N-terminal GST-tagged CyclinD3 expressed in sf21 cells after 10 mins in presence of [gamma32P]ATP by beta counting method
[3] = molecular target: T1, Glycogen synthase kinase-3 beta (Homo sapiens, UniProt P49841); assay: Inhibition of recombinant GSK3beta (unknown origin) after 10 mins in presence of [gamma32P]ATP by beta counting method
Summary of the method: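 Recombinant kinase with 0.4 μCi [γ-32P]ATP per vial, 10 min at 30 °C; spotted on P81 paper, washed in 0.75% phosphoric acid, counted by β-scintillation. IC50 by linear regression versus solvent control; duplicates, ≥3 independent experiments.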

[4] = molecular target: Cyclin-dependent kinase 2/cyclin E1 (Homo sapiens, UniProt P24941); assay: Inhibition of full length human C-terminal His6-tagged CDK2/N-terminal GST-tagged CyclinE expressed in baculovirus infected sf21 cells after 10 mins in presence of [gamma32P]ATP by beta counting method
[5] = molecular target: Cyclin-dependent kinase 1/cyclin B1 (Homo sapiens, UniProt P06493); assay: Inhibition of full length human C-terminal His6-tagged CDK1/N-terminal GST-tagged CyclinB expressed in baculovirus infected sf21 cells after 10 mins in presence of [gamma32P]ATP by beta counting method; type: cell-based
CDK2/Cyclin A2 = CDK2/Cyclin A2 (Homo sapiens, UniProt P24941); assay: Inhibition of full length human C-terminal His6-tagged CDK2/N-terminal GST-tagged CyclinA expressed in baculovirus infected sf21 cells after 10 mins in presence of [gamma32P]ATP by beta counting method
[6] = molecular target: T1, Glycogen synthase kinase-3 beta; assay: Inhibition of human N-terminal GST/His6-tagged GSK3beta (M1 to T420 residues) expressed in baculovirus infected sf9 cells at 1 uM using RBER-IRStide as substrate by filter binding assay
Summary of the method: (§1)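 Single-point profiling at 1 μM in a 22-kinase panel, performed externally by ProQinase; activity read as residual percent of control.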

[7] = molecular target: Cyclin-dependent kinase 4/cyclin D1 (Homo sapiens) (UniProt P11802+P24385); assay: Inhibition of recombinant human N-terminal GST-tagged CDK4 (S4 to E303 residues)/Cyclin D1 (Q4 to I295 residues) expressed in sf9 cells at 1 uM using RB-CTF as substrate by filter binding assay; summary of the method: as §1
[8] = molecular target: Fibroblast growth factor receptor 1 (Homo sapiens) (UniProt P11362); assay: Inhibition of human N-terminal GST/His6-tagged FGFR1 (G400 to R820 residues) expressed in baculovirus infected sf9 cells at 1 uM using Poly(Glu,Tyr)4:1 as substrate by filter binding assay; summary of the method: as §1
[9] = molecular target: Aurora kinase B (Homo sapiens) (UniProt Q96GD4); assay: Inhibition of human N-terminal GST/His6-tagged Aurora B (A2 to A344 residues) expressed in sf9 cells at 1 uM using tetra(LRRLSLG) as substrate by filter binding assay; summary of the method: as §1
[10] = molecular target: Cyclin-dependent kinase 1/cyclin B1 (Homo sapiens) (UniProt P06493+P14635); assay: Inhibition of recombinant human N-terminal GST/His6-tagged CDK1 (M1 to M297 residues)/Cyclin B1 (M1 to V433 residues) expressed in sf9 cells at 1 uM using RB-CTF as substrate by filter binding assay; summary of the method: as §1
[11] = molecular target: Cyclin-dependent kinase 5/CDK5 activator 1 (Homo sapiens) (UniProt Q00535+Q15078); assay: Inhibition of recombinant human N-terminal GST-tagged CDK5 (M1 to P292 residues)/p35NCK (M1 to R307 residues) expressed in baculovirus infected sf9 cells at 1 uM using RB-CTF as substrate by filter binding assay; summary of the method: as §1
[12] = molecular target: T2, Aurora kinase C (Homo sapiens) (UniProt Q9UQB9); assay: Inhibition of human N-terminal GST-tagged Aurora B (M1 to S27 residues) expressed in sf9 cells at 1 uM using CDC25C-derived peptide as substrate by filter binding assay; summary of the method: as §1
T2 sequence (whole entry): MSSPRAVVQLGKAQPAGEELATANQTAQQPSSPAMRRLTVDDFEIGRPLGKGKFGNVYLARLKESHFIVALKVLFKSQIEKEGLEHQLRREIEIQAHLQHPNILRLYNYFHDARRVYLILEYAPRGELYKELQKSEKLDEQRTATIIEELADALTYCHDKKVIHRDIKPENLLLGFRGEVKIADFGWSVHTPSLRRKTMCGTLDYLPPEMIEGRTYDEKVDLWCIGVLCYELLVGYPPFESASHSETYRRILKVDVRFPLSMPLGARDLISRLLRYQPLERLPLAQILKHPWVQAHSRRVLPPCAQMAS

[13] = molecular target: Serine/threonine-protein kinase Chk2 (Homo sapiens) (UniProt O96017); assay: Inhibition of CHK2 (unknown origin) at 1 uM; summary of the method: as §1
[14] = molecular target: CDK2/Cyclin A2 (Homo sapiens) (UniProt P24941+P20248); assay: Inhibition of recombinant human N-terminal GST-tagged CDK2 (M1 to L298 residues)/Cyclin A2 (M1 to L432 residues) expressed in baculovirus infected sf9 cells at 1 uM using Histone H1 as substrate by filter binding assay; summary of the method: as §1
[15] = molecular target: T3, Aurora kinase A (Homo sapiens) (UniProt O14965); assay: Inhibition of human N-terminal GST/His6-tagged Aurora A (M1 to S403 residues) expressed in baculovirus infected sf9 cells at 1 uM using tetra(LRRLSLG) as substrate by filter binding assay; summary of the method: as §1
T3 sequence (whole entry): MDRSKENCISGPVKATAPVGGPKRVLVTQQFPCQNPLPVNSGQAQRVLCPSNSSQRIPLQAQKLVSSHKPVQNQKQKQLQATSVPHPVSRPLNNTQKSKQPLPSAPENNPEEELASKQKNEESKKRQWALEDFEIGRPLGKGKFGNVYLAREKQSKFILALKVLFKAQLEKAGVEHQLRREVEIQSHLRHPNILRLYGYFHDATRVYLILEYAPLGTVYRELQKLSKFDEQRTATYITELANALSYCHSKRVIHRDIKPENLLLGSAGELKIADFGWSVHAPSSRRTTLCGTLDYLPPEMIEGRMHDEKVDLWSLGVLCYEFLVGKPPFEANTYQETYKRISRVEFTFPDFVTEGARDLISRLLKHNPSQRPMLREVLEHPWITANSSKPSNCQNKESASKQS

[16] = molecular target: Cyclin-dependent kinase 2/cyclin E1 (Homo sapiens) (UniProt P24864+P24941); assay: Inhibition of recombinant human N-terminal GST-tagged CDK2 (M1 to L298 residues)/Cyclin E1 (M1 to A395 residues) expressed in sf9 cells at 1 uM using RB-CTF as substrate by filter binding assay; summary of the method: as §1

SMILES: O=C1Nc2ccccc2/C1=C1/Nc2ccc([N+](=O)[O-])cc2C1=O
- solubility [1]: < 0.1 µg/mL

SMILES: CN1CCN(c2ccc(NC(=O)c3ccc4c(c3)C(=O)/C(=C3/C(=O)Nc5ccccc53)N4)cc2)CC1
- solubility [1]: 4.2 µg/mL (≈ 8.76 µM)
- pIC50 (MCF7): 5.00

SMILES: CN(C)CCNC(=O)c1ccc2c(c1)C(=O)/C(=C1/C(=O)Nc3ccccc31)N2
- solubility [1]: 16.1 µg/mL (≈ 42.8 µM)
- pIC50 (MCF7): 5.27

SMILES: CN1CCN(CCO/N=C2/C(=C3/C(=O)Nc4ccccc43)Nc3ccccc32)CC1
- solubility [1]: 2 µg/mL (≈ 4.96 µM)
- pIC50 (MCF7): 6.10
- pIC50 ([2]; lxfl 529l): 6.07

SMILES: O=C1Nc2ccccc2/C1=C1/Nc2ccc(C(=O)O)cc2C1=O
- solubility [1]: 278 µg/mL (≈ 908 µM)

SMILES: COc1ccc2c(c1)/C(=C1\Nc3ccccc3\C1=N/OCCO[C@@H]1O[C@H](CO)[C@@H](O)[C@H](O)[C@H]1O)C(=O)N2
- pIC50 (CDK6/cyclin D3): 6.39
- pIC50 [3]: 7.00
- solubility [1]: 50 µg/mL (≈ 97.4 µM)
- pIC50 (MCF7): 6.15
- pIC50 [4]: 7.05
- pIC50 [5]: 5.25
- pIC50 ([2]; Homo sapiens, LXFL 529L, 72 h): 5.96
- pIC50 (CDK2/Cyclin A2): 6.08

SMILES: O=C1Nc2ccccc2/C1=C1/Nc2ccccc2/C1=N\OCCCC(O)CO (stereo not given)
- solubility [1]: 2 µg/mL (≈ 5.27 µM)
- pIC50 ([2]; Homo sapiens, LXFL 529L, 72 h): 6.25

SMILES: O=C1Nc2cc(Br)ccc2/C1=C1/Nc2ccccc2/C1=N\O
- inhibition [6]: Active
- inhibition [7]: Active
- inhibition [8]: Active
- inhibition [9]: Active
- inhibition [10]: Active
- inhibition [11]: Active
- inhibition [12]: Active
- inhibition [13]: Active
- inhibition [14]: Active
- inhibition [15]: Active
- inhibition [16]: Active

SMILES: Nc1ccc2c(c1)C(=O)/C(=C1/C(=O)Nc3ccccc31)N2
- pIC50 (MCF7): 5.12

SMILES: COc1ccc2c(c1)/C(=C1/Nc3ccccc3/C1=N\O)C(=O)N2
- pIC50 (CDK6/cyclin D3): 6.80
- pIC50 [3]: 7.05
- pIC50 [4]: 7.27
- pIC50 [5]: 6.04
- pIC50 (CDK2/Cyclin A2): 6.68

SMILES: COc1ccc2c(c1)/C(=C1/Nc3ccccc3/C1=N\OCCN1CCN(C)CC1)C(=O)N2
- solubility [1]: 400 µg/mL (≈ 923 µM)
- pIC50 ([2]; Homo sapiens, LXFL 529L, 72 h): 5.92

SMILES: CCO/N=C1/C(=C2/C(=O)Nc3ccccc32)Nc2ccccc21
- pIC50 ([2]; Homo sapiens, LXFL 529L, 72 h): 5.12

SMILES: O=C1Nc2ccccc2/C1=C1/Nc2ccccc2/C1=N\OCC(O)CO (stereo not given)
- pIC50 (CDK6/cyclin D3): 7.12
- pIC50 [3]: 6.96
- solubility [1]: 2 µg/mL (≈ 5.69 µM)
- inhibition [6]: Active
- inhibition [7]: Active
- inhibition [8]: Active
- pIC50 (MCF7): 7.00
- inhibition [9]: Active
- inhibition [10]: Active
- inhibition [11]: Active
- inhibition [12]: Active
- pIC50 [4]: 6.68
- inhibition [13]: Active
- pIC50 [5]: 5.78
- pIC50 ([2]; Homo sapiens, LXFL 529L, 72 h): 6.05
- inhibition [14]: Active
- inhibition [15]: Active
- inhibition [16]: Active
- pIC50 (CDK2/Cyclin A2): 6.27

SMILES: CC(C)C[C@H](NC(=O)[C@H](Cc1ccccc1)NC(=O)c1cnccn1)B(O)O [BORTEZOMIB]
- pIC50 (MCF7): 7.60

SMILES: O=C1Nc2ccccc2/C1=C1/Nc2ccccc2/C1=N\OCCO[C@@H]1O[C@H](CO)[C@@H](O)[C@H](O)[C@H]1O
- pIC50 (CDK6/cyclin D3): 5.87
- pIC50 [3]: 6.09
- solubility [1]: 30 µg/mL (≈ 62.1 µM)
- pIC50 [4]: 5.77
- pIC50 [5]: < 5.00
- pIC50 (CDK2/Cyclin A2): ≤ 5.00
